In ChEMBL document CHEMBL4819005, “Design, synthesis, and in vitro and in vivo anti-angiogenesis study of a novel vascular endothelial growth factor receptor-2 (VEGFR-2) inhibitor based on 1,2,3-triazole scaffold” (Eur J Med Chem, 2021):
Calls of active or inactive are those of the source. No cut-off for these calls is given here.

Columns and labels:
[1] = test system: MKN-45; assay: cells; details: Homo sapiens, MKN-45, 24 h
[2] = test system: HUVEC; assay: cells; details: Homo sapiens, 24 h
[3] = test system: HT-29; assay: cells; details: Homo sapiens, HT-29, 24 h
[4] = target: Vascular endothelial growth factor receptor 2 (Homo sapiens, UniProt P35968); assay: Inhibition of recombinant human His-tagged VEGFR2 expressed in Baculovirus expression system using ADP-Glo as substrate measured after 30 mins in presence of ATP by ADP-Glo kinase assay
Vascular endothelial growth factor receptor 2, sequence (P35968 whole entry): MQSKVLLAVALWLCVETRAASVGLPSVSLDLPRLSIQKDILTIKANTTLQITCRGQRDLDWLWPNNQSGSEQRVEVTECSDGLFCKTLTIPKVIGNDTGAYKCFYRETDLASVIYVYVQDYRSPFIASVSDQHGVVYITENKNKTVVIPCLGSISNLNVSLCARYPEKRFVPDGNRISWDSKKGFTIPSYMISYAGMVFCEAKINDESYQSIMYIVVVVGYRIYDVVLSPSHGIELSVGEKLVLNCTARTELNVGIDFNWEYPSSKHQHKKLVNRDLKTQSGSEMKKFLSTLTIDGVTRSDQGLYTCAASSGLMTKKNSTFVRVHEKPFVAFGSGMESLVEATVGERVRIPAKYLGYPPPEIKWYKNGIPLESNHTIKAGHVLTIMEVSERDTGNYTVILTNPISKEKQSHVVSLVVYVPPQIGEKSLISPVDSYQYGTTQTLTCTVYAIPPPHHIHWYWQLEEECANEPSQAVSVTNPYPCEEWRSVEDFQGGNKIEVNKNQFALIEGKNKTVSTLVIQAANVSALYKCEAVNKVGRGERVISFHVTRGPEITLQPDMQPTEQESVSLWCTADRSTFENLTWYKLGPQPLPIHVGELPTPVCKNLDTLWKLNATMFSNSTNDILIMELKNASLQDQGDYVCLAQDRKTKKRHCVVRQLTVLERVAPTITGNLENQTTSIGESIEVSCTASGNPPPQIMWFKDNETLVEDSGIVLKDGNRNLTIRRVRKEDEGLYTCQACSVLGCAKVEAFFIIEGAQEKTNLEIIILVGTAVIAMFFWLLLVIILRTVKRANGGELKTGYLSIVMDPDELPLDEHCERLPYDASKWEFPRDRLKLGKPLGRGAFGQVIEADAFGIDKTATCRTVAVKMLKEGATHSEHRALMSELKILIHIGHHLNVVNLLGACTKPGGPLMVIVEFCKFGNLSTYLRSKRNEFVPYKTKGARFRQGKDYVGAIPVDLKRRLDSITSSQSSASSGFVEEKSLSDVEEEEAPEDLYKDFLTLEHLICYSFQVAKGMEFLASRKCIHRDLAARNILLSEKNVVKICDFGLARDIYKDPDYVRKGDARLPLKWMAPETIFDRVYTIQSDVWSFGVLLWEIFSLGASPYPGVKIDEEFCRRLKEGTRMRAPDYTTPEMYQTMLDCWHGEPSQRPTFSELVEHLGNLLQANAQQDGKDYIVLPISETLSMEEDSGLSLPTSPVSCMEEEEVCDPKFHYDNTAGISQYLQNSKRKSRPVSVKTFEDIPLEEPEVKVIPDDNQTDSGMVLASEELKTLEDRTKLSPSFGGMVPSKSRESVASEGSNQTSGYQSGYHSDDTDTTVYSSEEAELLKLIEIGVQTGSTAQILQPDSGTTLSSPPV

[5] = test system: HUVEC; assay: Anti-angiogenesis activity against HUVEC cells assessed as inhibition of cell migration measured after 24 hrs by Transwell assay; type: functional, cell-based; details: Homo sapiens, dose 0.2-0.8 µM
Procedure, shortened: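 HUVECs pretreated 24 h in serum-free DMEM with 0, 0.2, 0.4 or 0.8 μM compound, then counted. 1×10^4 cells placed in upper transwell chamber (8 µm pores), lower chamber DMEM with 20% serum. After 24 h, filters fixed in methanol and stained with 0.1% crystal violet. Migrated cells on lower surface counted by microscopy.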

[6] = species: Danio rerio; details: dose 20.0 mg/L, time 24.0 hrs
[7] = species: Danio rerio; details: dose 40.0 mg/L, time 24.0 hrs
[8] = test system: HUVEC; assay: Anti-angiogenesis activity against HUVEC cells assessed as inhibition of tube formation at 0.2 to 0.8 uM measured after 6 hrs by microscopic method; type: functional, cell-based; details: Homo sapiens, dose 0.2-0.8 µM
Procedure, shortened: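 HUVECs exposed to 0, 0.2, 0.4 or 0.8 μM compound, then collected. 1×10⁴ cells seeded on Matrigel and cultured 6 h. Tubes photographed under microscope and total tube length quantified.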

SMILES | IC50 [1] [µM] | IC50 [2] [µM] | IC50 [3] [µM] | IC50 [4] [µM] | Activity [5] | inhibition [6] | inhibition [7] | Activity [8]
O=C1Nc2ccccc2/C1=C/c1ccc(-c2cn(-c3ccccc3F)nn2)cc1 | 12.5 | 19.3 | 10.5 | 0.115 | – | – | – | –
Cc1ccc(-n2cc(-c3ccc(/C=C4\C(=O)Nc5ccc(F)cc54)cc3)nn2)cc1 | 34.6 | 13.8 | 3.98 | – | – | – | – | –
N#Cc1cccc(-n2cc(-c3ccc(/C=C4\C(=O)Nc5ccc(F)cc54)cc3)nn2)c1 | > 20 | > 20 | > 20 | 0.193 | – | – | – | –
O=C1Nc2ccc(F)cc2C1=Cc1ccc(-c2cn(-c3ccccc3)nn2)cc1 | 11.1 | 13.7 | 8.12 | – | – | – | – | –
N#Cc1cccc(-n2cc(-c3ccc(/C=C4\C(=O)Nc5ccccc54)cc3)nn2)c1 | > 20 | > 20 | > 20 | > 0.2 | – | – | – | –
O=C1Nc2ccccc2/C1=C/c1ccc(-c2cn(-c3cccc(F)c3)nn2)cc1 | > 20 | > 20 | > 20 | > 0.2 | – | – | – | –
O=C1Nc2ccc(F)cc2/C1=C/c1ccc(-c2cn(-c3ccccc3Cl)nn2)cc1 | 7.54 | 18.2 | 5.95 | 0.12 | – | – | – | –
CCN(CC)CCNC(=O)c1c(C)[nH]c(/C=C2\C(=O)Nc3ccc(F)cc32)c1C [SUNITINIB] | 9.25 | 6.37 | 10.3 | – | – | – | – | –
Cc1ccc(-n2cc(-c3ccc(/C=C4\C(=O)Nc5ccccc54)cc3)nn2)cc1 | 1.92 | 7.94 | 1.61 | – | Dose-Dependent Effect | Active | Active | Dose-Dependent Effect
O=C1Nc2ccccc2/C1=C/c1ccc(-c2cn(-c3ccc(Cl)c(C(F)(F)F)c3)nn2)cc1 | 8.89 | > 20 | 9.67 | 0.108 | – | – | – | –
Cc1cccc(-n2cc(-c3ccc(/C=C4\C(=O)Nc5ccc(F)cc54)cc3)nn2)c1 | 6.81 | 9.88 | 7.32 | – | – | – | – | –
Cc1ccccc1-n1cc(-c2ccc(C=C3C(=O)Nc4ccc(F)cc43)cc2)nn1 | 7.21 | 8.63 | 5.87 | – | – | – | – | –
O=C1Nc2ccc(F)cc2/C1=C/c1ccc(-c2cn(-c3ccccc3F)nn2)cc1 | 8.51 | 14.4 | 8.98 | 0.14 | – | – | – | –
O=C1Nc2ccc(F)cc2/C1=C/c1ccc(-c2cn(-c3cccc(F)c3)nn2)cc1 | 8.19 | 17.2 | 13 | 0.171 | – | – | – | –
O=C1Nc2ccccc2/C1=C/c1ccc(-c2cn(-c3ccccc3)nn2)cc1 | 11.6 | 12.7 | 7.07 | – | – | – | – | –
N#Cc1ccccc1-n1cc(-c2ccc(/C=C3\C(=O)Nc4ccccc43)cc2)nn1 | 14.6 | 19.7 | 14.4 | 0.169 | – | – | – | –
O=C1Nc2ccccc2/C1=C/c1ccc(-c2cn(-c3ccc(F)cc3)nn2)cc1 | 16.7 | 14.7 | 17.7 | 0.199 | – | – | – | –
Cc1ccccc1-n1cc(-c2ccc(/C=C3\C(=O)Nc4ccccc43)cc2)nn1 | 9.77 | 14.7 | 8.71 | 0.111 | – | – | – | –
Cc1cccc(-n2cc(-c3ccc(/C=C4\C(=O)Nc5ccccc54)cc3)nn2)c1 | 4.69 | 13.7 | 3.94 | – | – | – | – | –
O=C1Nc2ccc(F)cc2/C1=C/c1ccc(-c2cn(-c3ccc(Cl)c(C(F)(F)F)c3)nn2)cc1 | > 20 | > 20 | 16.5 | 0.169 | – | – | – | –
O=C1Nc2ccccc2/C1=C/c1ccc(-c2cn(-c3ccc(Cl)cc3)nn2)cc1 | 16.2 | 18.2 | 14 | 0.163 | – | – | – | –
N#Cc1ccccc1-n1cc(-c2ccc(C=C3C(=O)Nc4ccc(F)cc43)cc2)nn1 | 15.2 | > 20 | 14 | 0.187 | – | – | – | –
O=C1Nc2ccccc2/C1=C/c1ccc(-c2cn(-c3ccccc3Cl)nn2)cc1 | > 20 | > 20 | > 20 | > 0.2 | – | – | – | –
O=C1Nc2ccc(F)cc2C1=Cc1ccc(-c2cn(-c3ccc(Cl)cc3)nn2)cc1 | 15.8 | 19.6 | 11.2 | 0.17 | – | – | – | –
N#Cc1ccc(-n2cc(-c3ccc(C=C4C(=O)Nc5ccccc54)cc3)nn2)cc1 | > 20 | > 20 | 15.8 | 0.179 | – | – | – | –
O=C1Nc2ccccc2/C1=C/c1ccc(-c2cn(-c3cccc(Cl)c3)nn2)cc1 | > 20 | > 20 | > 20 | > 0.2 | – | – | – | –
N#Cc1ccc(-n2cc(-c3ccc(C=C4C(=O)Nc5ccc(F)cc54)cc3)nn2)cc1 | > 20 | > 20 | > 20 | 0.19 | – | – | – | –
O=C1Nc2ccc(F)cc2/C1=C/c1ccc(-c2cn(-c3cccc(Cl)c3)nn2)cc1 | 14.1 | 19.4 | 10.5 | 0.186 | – | – | – | –
O=C1Nc2ccc(F)cc2/C1=C/c1ccc(-c2cn(-c3ccc(F)cc3)nn2)cc1 | > 20 | > 20 | > 20 | 0.193 | – | – | – | –
